Measurements: ChEMBL document CHEMBL1156273, “Membrane permeable cyclic peptidyl inhibitors against human Peptidylprolyl Isomerase Pin1” (J Med Chem, 2010)
Calls of active or inactive are those of the source. The rule behind the calls is not given here. Square brackets hold non-standard residues; d marks the D form. Peptide text beside a SMILES is read from it. dalloThr(PO3H2) = C[C@@H](OP(=O)(O)O)[C@@H](N)C(=O)O; d(pT) = C[C@H](OP(=O)(O)O)[C@@H](N)C(=O)O; 2Nal = N[C@@H](Cc1ccc2ccccc2c1)C(=O)O; Pip = O=C(O)[C@@H]1CCCCN1

Key:
HeLa [1] = test: Cellular uptake in human HeLa cells assessed as nuclear localization at 1 uM after 48 hrs by fluorescence microscopy; format: ADME, cell-based
Outline: (§1)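 HeLa cells in DME + 10% FBS, 1% pen/strep, 37 °C, 5% CO2, grown on cover glass. Given 0 or 1.0 μM FITC-labeled peptide (FITC on the Glu side chain via a Lys linker) for 48 h. Then PBS-washed, fixed in 3.7% paraformaldehyde, permeabilized with goat serum/Triton X-100, DAPI-stained, and imaged by fluorescence microscopy.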

HeLa [2] = test: Cellular uptake in human HeLa cells assessed as cytoplasmic localization at 1 uM after 48 hrs by fluorescence microscopy; format: ADME, cell-based; outline: as §1
BT-474 = test: Antiproliferative activity against human BT474 cells at […] after 6 days; format: functional
[3] = molecular target: Peptidyl-prolyl cis-trans isomerase NIMA-interacting 1 (Homo sapiens) (UniProt Q13526); test: Inhibition of Pin1 in human BT474 cells assessed as increase in SMRT level at 5 uM by Western blotting; format: cell-based; settings: BT-474
Outline: (§2)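 Cells given peptide for 48 h: HeLa in DME + 10% FBS, pen/strep; BT-474 in Hybri-Care DME + 10% FBS. Vehicle control DMSO. Lysed in RIPA with protease inhibitors, equal protein (Bradford) on 8% SDS-PAGE, nitrocellulose transfer, milk block. Probed with anti-SMRT, anti-PML and anti-β-actin (loading), HRP secondary, chemiluminescent detection.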

[4] = molecular target: Peptidyl-prolyl cis-trans isomerase NIMA-interacting 1 (Homo sapiens) (UniProt Q13526); test: Inhibition of Pin1 in human BT474 cells assessed as increase in PML level at 5 uM by Western blotting; format: cell-based; settings: BT-474; outline: as §2

Sequence of Peptidyl-prolyl cis-trans isomerase NIMA-interacting 1 (Homo sapiens) (Q13526 whole entry): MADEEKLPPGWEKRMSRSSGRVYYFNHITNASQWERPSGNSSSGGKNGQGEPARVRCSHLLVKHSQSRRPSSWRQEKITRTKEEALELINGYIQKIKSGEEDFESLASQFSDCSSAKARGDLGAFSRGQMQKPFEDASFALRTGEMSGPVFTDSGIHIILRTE

`C[C@@H](OP(=O)(O)O)[C@H]1NC(=O)[C@@H](CCCNC(=N)N)NC(=O)[C@@H](CCCNC(=N)N)NC(=O)[C@H](CCC(N)=O)NC(=O)[C@H](CCCNC(=N)N)NC(=O)[C@H](Cc2ccc3ccccc3c2)NC(=O)[C@@H]2CCCCN2C1=O` was tested, and the Drug uptake (HeLa [1]) was “Active” and the Drug uptake (HeLa [2]) was “Active”.
For `C[C@H](OP(=O)(O)O)[C@H]1NC(=O)[C@@H](CCCNC(=N)N)NC(=O)[C@@H](CCCNC(=N)N)NC(=O)[C@H](CCC(N)=O)NC(=O)[C@@H](CCCNC(=N)N)NC(=O)[C@@H](CCCNC(=N)N)NC(=O)[C@@H](CCCNC(=N)N)NC(=O)[C@H](CCCNC(=N)N)NC(=O)[C@H](Cc2ccc3ccccc3c2)NC(=O)[C@@H]2CCCCN2C1=O` (cyclo([dR][dR][d(pT)][Pip][2Nal]R[dR][dR][dR]Q)), the Drug uptake (HeLa [1]) was “Active” and the Drug uptake (HeLa [2]) was “Active”.
For `C[C@H]1NC(=O)[C@H](CCC(N)=O)NC(=O)[C@H](CCCN)NC(=O)[C@H](Cc2ccc3ccccc3c2)NC(=O)[C@@H]2CCCCN2C(=O)[C@@H]([C@@H](C)OP(=O)(O)O)NC(=O)CNC1=O`, the Activity (BT-474) was “inactive”.
With `C[C@H](O)[C@H]1NC(=O)[C@@H](CCCNC(=N)N)NC(=O)[C@@H](CCCNC(=N)N)NC(=O)[C@H](CCC(N)=O)NC(=O)[C@@H](CCCNC(=N)N)NC(=O)[C@@H](CCCNC(=N)N)NC(=O)[C@@H](CCCNC(=N)N)NC(=O)[C@H](CCCNC(=N)N)NC(=O)[C@H](Cc2ccc3ccccc3c2)NC(=O)[C@@H]2CCCCN2C1=O` (cyclo([dR][dR][dT][Pip][2Nal]R[dR][dR][dR]Q)) the Drug uptake (HeLa [1]) was “Active” and the Drug uptake (HeLa [2]) was “Active”.
For `CC1NC(=O)[C@H](CCC(N)=O)NC(=O)[C@H](Cc2ccc(O)cc2)NC(=O)[C@H](Cc2ccc3ccccc3c2)NC(=O)[C@@H]2CCCCN2C(=O)[C@@H]([C@@H](C)OP(=O)(O)O)NC(=O)CN(C)C1=O` (stereo in doubt), the Activity (BT-474) was “inactive”.
`C[C@H](O)[C@H]1NC(=O)[C@@H](CCCNC(=N)N)NC(=O)[C@@H](CCCNC(=N)N)NC(=O)[C@H](CCC(N)=O)NC(=O)[C@H](CCCNC(=N)N)NC(=O)[C@H](Cc2ccc3ccccc3c2)NC(=O)[C@@H]2CCCCN2C1=O` was tested, and the Drug uptake (HeLa [1]) was “Active” and the Drug uptake (HeLa [2]) was “Active”.
With `C[C@@H](OP(=O)(O)O)[C@H]1NC(=O)[C@H](CCCNC(=N)N)NC(=O)[C@H](CCCNC(=N)N)NC(=O)[C@H](CCCNC(=N)N)NC(=O)[C@H](CCC(N)=O)NC(=O)[C@H](CCCNC(=N)N)NC(=O)[C@H](CCCNC(=N)N)NC(=O)[C@H](Cc2ccc3ccccc3c2)NC(=O)[C@@H]2CCCCN2C1=O` (cyclo([2Nal]RRQRRR[dalloThr(PO3H2)][Pip])) the Activity [3] was “Active”, the Activity [4] was “Active” and the Drug uptake (HeLa [1]) was “Active”. For the same compound, the Drug uptake (HeLa [2]) was “Active”.
For `C[C@H](O)[C@H]1NC(=O)[C@H](CCCNC(=N)N)NC(=O)[C@H](CCCNC(=N)N)NC(=O)[C@H](CCCNC(=N)N)NC(=O)[C@H](CCC(N)=O)NC(=O)[C@H](CCCNC(=N)N)NC(=O)[C@H](CCCNC(=N)N)NC(=O)[C@H](Cc2ccc3ccccc3c2)NC(=O)[C@@H]2CCCCN2C1=O` (cyclo([2Nal]RRQRRR[dT][Pip])), the Drug uptake (HeLa [1]) was “Active” and the Drug uptake (HeLa [2]) was “Active”.
